Test [1] addresses KRAS^Q61R/CRAF^WT interaction (Homo sapiens, UniProt P01116+P04049, Q61R). The test can be described thus: NanoBRET assay of Halo-KRAS^Q61R/Nano-CRAF^WT binding in live 293FT cells. It counts as cell-based. For orientation: BRET reads energy transfer from a luciferase to a nearby fluorophore.
The target in a further test is CRAF-RBD (Homo sapiens, UniProt P04049). The test can be described thus: SPR binding to captured avi-CRAF-RBD. As to conditions: 100–1.56 μmol/L. The gist of the method: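 Avi-tagged CRAF-RBD (aa 52–131) was captured on a Neutravidin-coupled CM5 chip in a Biacore S200. A 2-fold series from 100 to 1.56 µmol/L was injected over 1,785 RU, and single 100 µmol/L doses over 3,000 RU. Reference-cell and buffer responses were subtracted, and DMSO mismatches were corrected with a standard curve.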
For orientation: In SPR one partner is held on a chip, and binding of the other changes the refractive index at the surface.

The target in a further test is KRAS^G12D (Homo sapiens, UniProt P01116, G12D). As to the kind of experiment: SPR binding to captured avi-KRAS^G12D-GppNHp. As to conditions: GppNHp-loaded KRAS^G12D; 100–1.56 μmol/L. The gist of the method: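 Avi-KRAS^G12D (aa 2–188) loaded with GppNHp was captured on a Neutravidin-coupled CM5 chip in a Biacore S200. Compounds were injected as a 2-fold series from 100 to 1.56 µmol/L over 2,300 RU, or singly at 100 µmol/L over 3,800 RU. Buffer was HEPES pH 7.5 with NaCl, Tween 20, MgCl₂ and 2.5% DMSO. Reference-cell and buffer responses were subtracted, with DMSO-mismatch correction.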

The subject of test [2] is RAS-deficient MEFs reconstituted with KRAS^Q61R. The test can be described thus: Immunoblot/immunoprecipitation analysis of cell signaling in KRAS^Q61R MEFs. It counts as cell-based, mouse. The gist of the method: (§1)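 RAS-deficient MEFs reconstituted with KRAS^Q61R or BRAF^V600E were grown in DMEM with 10% FBS at 37°C, 5% CO₂. Cells were plated at about 70% confluency and treated 48 h later for 1 h. They were lysed in NP-40 buffer (pH 8.0) for 15 min at 4°C, equalised by Bradford, and immunoblotted for pERK and total ERK. Blots are representative of ≥2 independent experiments.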

In test [3] the test system is MCF10A cells stably expressing Halo-KRAS^G12V. The test can be described thus: Immunoblot analysis of cell signaling in KRAS^G12V-MCF10A cells. The test is classed as cell-based. As to conditions: 1 hour treatment. On the technique in general: Immunoblotting shows a protein as a band on a membrane.
For another test, the system named is KRAS^G12V or CRAF-RBD. The test can be described thus: SPR analysis, result summarised over both targets. It counts as binding. As to conditions: single dose 100 μmol/L or dose-response 100–1.56 μmol/L.
The subject of test [4] is RAS-deficient MEFs reconstituted with BRAF^V600E. As to the kind of experiment: Immunoblot analysis of cell signaling in BRAF^V600E MEFs. It counts as cell-based, mouse. As to conditions: 1 hour treatment. The essentials: as §1

With `CN1CCN(CCCN2c3ccccc3Sc3ccc(C(F)(F)F)cc32)CC1` [Trifluoperazine], in test [1], the IC50 (commonly the concentration at which inhibition is half-maximal) was found to be 14.3 µM.
On the same count and under the same terms, the same measure for `CCOc1nc2cccc(C(=O)OC(C)OC(=O)OC3CCCCC3)c2n1Cc1ccc(-c2ccccc2-c2nnn[nH]2)cc1` (centres unmarked) [Candesartan cilexetil]: 5.4 µM; for `C/C=C(/C)C(=O)O[C@H]1C(C)=C2[C@H]([C@@H]1OC(=O)CCCCCCC)[C@@](C)(OC(C)=O)C[C@H](OC(=O)CCC)[C@@]1(O)[C@H]2OC(=O)[C@@]1(C)O` [Thapsigargin]: 14 µM.
In the case of `Clc1ccc(C(c2ccc(Cl)cc2)n2cc[n+](CC(OCc3ccc(Cl)cc3Cl)c3ccc(Cl)cc3Cl)c2)cc1` (centres unmarked) [Calmidazolium chloride], at CRAF-RBD, the “SPR binding to CRAF-RBD” value is “non-selective and non-saturable binding”. The molecule further returned an IC50 in test [1] of 3.6 µM. Besides, at KRAS^G12D, the “SPR binding to KRAS^G12D” value was “non-selective and non-saturable binding”.
For the molecule `CN1C(=O)[C@]23CC4=CC=C[C@H](O)[C@H]4N2C(=O)[C@@]1(CO)SS3` [Gliotoxin], the “pERK levels (ERK activation)” value is “inhibit RAS-dependent ERK activation” in test [2] (1 hour treatment, immunoblot) and “inhibit RAS-dependent ERK activation” in test [3]. This molecule registered an IC50 in test [1] of 2.8 µM.
`COc1cc(CCN)c2c(c1OC)SSSSS2` [Varacin] registered an IC50 in test [1] of 9.5 µM.
For Swinhopeptolide, the “SPR binding to CRAF-RBD” value at CRAF-RBD was “slow on/off rates and possible non-specific binding”. For the same molecule, the “SPR binding to KRAS^G12D” value on KRAS^G12D is “slow on/off rates and possible non-specific binding”.
In test [1], `C[C@@H]1O[C@@H](O[C@H]2[C@H](O[C@H]3CO[C@@H](O[C@H]4CC[C@]5(C)[C@H]6CC[C@]78OC[C@@]9(CC[C@](C)(C=O)C[C@H]97)[C@H](O)C[C@@]8(C)[C@]6(C)CC[C@H]5C4(C)C)[C@H](O[C@@H]4O[C@H](CO)[C@@H](O)[C@H](O)[C@H]4O)[C@H]3O)O[C@H](CO)[C@@H](O)[C@@H]2O)[C@H](O)[C@H](O)[C@H]1O` [Ardisiacrispin B] registered an IC50 of 5 µM.
The molecule `CC(C)=CCC[C@]1(C)C=Cc2c(O)c3c(c(CC=C(C)C)c2O1)O[C@]12C(=C[C@@H]4C[C@H]1C(C)(C)O[C@@]2(C/C=C(/C)C(=O)O)C4=O)C3=O` [Gambogic acid] registered an IC50 in test [1] of 1.7 µM.
As for `CC(C)(C)c1ccc(C(O)CCCN2CCC(C(O)(c3ccccc3)c3ccccc3)CC2)cc1` (centres unmarked) [Terfenadine], the concentration for half-maximal inhibition (IC50) in test [1] worked out at 6 µM.
In the case of `CN1C(=O)[C@]2(Cc3cn([C@]45C[C@@]67SS[C@@](CO)(C(=O)N6[C@H]4Nc4ccccc45)N(C)C7=O)c4ccccc34)SS[C@@]1(CO)C(=O)N2C` [Chetomin], the IC50 in test [1] came out at 2.9 µM.
Turning to `CN(C)CCOc1ccc(-c2nc(-c3ccncc3)c(-c3ccc4c(c3)CC/C4=N\O)[nH]2)cc1` [SB590885], the “increase of the Halo-KRAS^Q61R/Nano-CRAF^WT interaction (BRET signal)” value in test [1] (0.5 and 1 μmol/L for 4 hours, normalized BRET signal) was “approximately 35%”.
On to `CC(C)=C[C@H]1C[C@H](C)[C@]2(CC[C@]3(C)C[C@H]4[C@H](C(=O)C[C@@]4(C)O)/C(C=O)=C\C[C@H]32)O1` [Ophiobolin A], for which, in test [2] (1 hour treatment, immunoblot), the “pERK levels (ERK activation)” value is “reduced pERK levels in a dose-dependent manner” and the “phosphorylation of endogenous CRAF on S338 (pS338-CRAF)” value was “reduced the phosphorylation of CRAF on S338”. Also, in test [1], the IC50 was found to be 1.08 µM. The “SPR binding to KRAS or the CRAF-RBD” value with KRAS^G12V or CRAF-RBD was “inability to detect binding”. Further, in test [3], the “pERK levels (ERK activation)” value is “dose-dependent decrease”; the “pMEK levels (phosphorylation and activation of MEK)” value is reported as “dose-dependent decrease”; the “phosphorylation of endogenous CRAF on S338 (pS338-CRAF)” value is “reduced the phosphorylation of CRAF on S338”.
Consider `COc1cc(/C=C(\C#N)C(N)=O)cc(CSc2nc3ccccc3s2)c1O` [AG825], for which the “pERK levels (ERK activation)” value is listed as “pERK levels were reduced” in test [4]; “increased RAS-dependent ERK activation” in test [2] (1 hour treatment, immunoblot); “increased RAS-dependent ERK activation” in test [3]. In test [2] (10 μmol/L for 1 hour), the “BRAF/CRAF dimer formation (CRAF immunoprecipitation probed for BRAF)” value was “increase the detection of heterodimerized CRAF/BRAF complexes”.
`Cc1cc2c(C(C)C)c(O)c(O)c(C=O)c2c(O)c1-c1c(C)cc2c(C(C)C)c(O)c(O)c(C=O)c2c1O` [Gossypol] had an IC50 in test [1] of 5.2 µM.
Consider `CC(C)(C)CC(C)(C)NCC(O)COc1ccc(C(C)(C)c2ccc(OCC(O)CNC(C)(C)CC(C)(C)C)cc2)cc1.Cl` (centres unmarked) [NSC145366], for which the “pERK levels (ERK activation)” value was “suppressed pERK levels” in test [4]; “inhibited ERK activation” in test [2] (1 hour treatment, immunoblot); “inhibited ERK activation” in test [3].

Values taken from PMC8419108 (Molecular Cancer Therapeutics, 2021).
